Reference: PMC6893084 (Journal of thrombosis and haemostasis : JTH, 2019)
“And” between values parts separate entries of the source, which are not always exact repeats. Identical values can stand only once. Like-named read-outs stand apart in the source and are kept apart here.

Experiments:
SCI–FXIa complex = SCI–FXIa complex (Homo sapiens, UniProt P03951); test: In vitro reversibility of SCI inhibition of FXIa by antidotes, S-2366 hydrolysis; assay type: biochemical; details: for restoration potency (EC50) / restoration yield (ΔY) of FXIa activity: FXIa inhibited by 2 μM of SCI, pH 7.4, 37 °C
SCI–FXIa complex, sequence (P03951 388-625 limits assumed): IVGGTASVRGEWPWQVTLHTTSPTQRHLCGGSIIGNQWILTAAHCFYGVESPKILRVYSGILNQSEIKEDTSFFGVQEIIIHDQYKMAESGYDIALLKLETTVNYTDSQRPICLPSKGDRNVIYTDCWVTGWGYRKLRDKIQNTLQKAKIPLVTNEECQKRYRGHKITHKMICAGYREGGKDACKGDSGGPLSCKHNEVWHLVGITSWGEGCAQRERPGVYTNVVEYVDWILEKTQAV
SCI–FXIa complex, sequence (P03951 19-387 limits assumed): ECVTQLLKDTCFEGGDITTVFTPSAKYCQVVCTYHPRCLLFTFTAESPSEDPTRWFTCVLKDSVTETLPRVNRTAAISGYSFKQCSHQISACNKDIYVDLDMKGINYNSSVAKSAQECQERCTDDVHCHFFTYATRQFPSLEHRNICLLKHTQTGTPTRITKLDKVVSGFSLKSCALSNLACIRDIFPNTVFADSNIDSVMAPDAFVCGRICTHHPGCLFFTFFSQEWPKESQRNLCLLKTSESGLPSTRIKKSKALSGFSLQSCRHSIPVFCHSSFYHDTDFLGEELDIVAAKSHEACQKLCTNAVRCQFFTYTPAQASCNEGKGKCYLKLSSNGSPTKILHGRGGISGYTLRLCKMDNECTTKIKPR

human plasma [1] = test: Prothrombin time; assay type: biochemical; details: even at 150 μM
Outline: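 One-stage recalcification clotting assay of human plasma containing varying levels of test compound. Clotting was started with Thromboplastin-D and CaCl2 at 37 °C and time to clot recorded. Clotting time versus concentration was fitted with a quadratic equation to give the concentration that doubles clotting time.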

[2] = FeCl3-induced arterial thrombosis model in rats; assay type: in vivo, rat
Outline: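 Female Wistar rats (~250 g), under ketamine/xylazine with isoflurane maintenance. Test compound (250, 500 or 2000 μg/rat) or enoxaparin in PBS was infused into the tail vein. After 5 min, 10% FeCl3-soaked filter paper was applied to the exposed abdominal aorta between two sutures for 10 min. The clot matured 15 min, sutures were tightened, and thrombus wet and dry weights recorded.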

[3] = Thromboplastin-induced venous thrombosis model in rats; assay type: in vivo; details: 250 μg per rat
Plasma Kallikrein = Plasma Kallikrein (Homo sapiens, UniProt P03952); test: Chromogenic substrate hydrolysis assay, plasma kallikrein; assay type: biochemical
Outline: (§1)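 Each purified human protease was tested against varying test compound levels under optimal conditions taken from the literature. A chromogenic substrate was used, except for FXIIIa, which used a fluorescence bisubstrate format. Protease activity versus concentration was fitted by non-linear regression to a logistic equation, giving IC50, efficacy (ΔY) and Hill slope.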

Thrombin [4] = molecular target: T1, Thrombin (Homo sapiens, UniProt P00734); test: Thrombin inhibition with sub-optimal chromogenic substrate S-2366; assay type: biochemical
rat plasma = test: APTT of rat plasma; assay type: biochemical
FVIIa/TF = FVIIa/TF (Homo sapiens, UniProt P08709); test: Chromogenic substrate hydrolysis assay, FVIIa/TF; assay type: biochemical
FVIIa/TF, sequence (P08709 213-466 limits assumed): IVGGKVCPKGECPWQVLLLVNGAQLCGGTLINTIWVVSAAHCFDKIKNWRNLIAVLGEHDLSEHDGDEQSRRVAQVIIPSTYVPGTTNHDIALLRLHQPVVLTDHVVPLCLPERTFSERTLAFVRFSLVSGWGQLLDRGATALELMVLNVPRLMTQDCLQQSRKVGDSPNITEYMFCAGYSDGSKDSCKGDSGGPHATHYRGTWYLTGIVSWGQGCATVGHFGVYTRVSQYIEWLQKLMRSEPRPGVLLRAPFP
FVIIa/TF, sequence (P08709 61-212 partner limits assumed): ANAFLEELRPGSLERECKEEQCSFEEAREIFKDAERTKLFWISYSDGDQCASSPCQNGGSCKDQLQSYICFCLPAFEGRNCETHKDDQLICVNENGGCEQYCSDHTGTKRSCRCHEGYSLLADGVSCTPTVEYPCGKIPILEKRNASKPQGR
FVIIa/TF, sequence (P13726 33-295 partner): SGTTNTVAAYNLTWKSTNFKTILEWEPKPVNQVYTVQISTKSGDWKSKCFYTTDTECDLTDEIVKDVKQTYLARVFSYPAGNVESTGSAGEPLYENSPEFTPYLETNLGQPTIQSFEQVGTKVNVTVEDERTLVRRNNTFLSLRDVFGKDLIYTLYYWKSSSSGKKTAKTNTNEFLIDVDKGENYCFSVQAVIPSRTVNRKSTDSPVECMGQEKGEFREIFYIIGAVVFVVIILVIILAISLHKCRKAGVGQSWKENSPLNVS
Outline: as §1

Rat tail bleeding = assay type: in vivo
rFXIa-FLABS2 = rFXIa-FLABS2 (Homo sapiens, UniProt P03951, K547A/R548A/R550A); assay type: biochemical
rFXIa-FLABS2, sequence (P03951 388-625 K547A/R548A/R550A limits assumed): as the sequence (P03951 388-625 limits assumed) above, with K160A, R161A, R163A counted along it
rFXIa-FLABS2, sequence (P03951 19-387 limits assumed): as the sequence (P03951 19-387 limits assumed) above

Mouse tail bleeding = assay type: in vivo; details: IV 35 μg/mouse SCI vs 300 μg enoxaparin
Outline: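 Test compound or enoxaparin comparator was given IV, then the tail was transected. Blood loss (mg) and time to cessation of bleeding were measured, with n = 4–7 per group. Groups were compared by two-tailed t-tests with unequal variance.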

Plasmin = Plasmin (Homo sapiens, UniProt P00747); test: Chromogenic substrate hydrolysis assay, plasmin; assay type: biochemical
Outline: as §1

FXIIIa = FXIIIa (Homo sapiens, UniProt P00488); test: Fluorescence-based bisubstrate assay, FXIIIa; assay type: biochemical
Outline: as §1

plasma = test: Plasma clotting times in the presence of added FXI neutralizing antibody; assay type: biochemical; details: antibody 9 μg per 300 μL; SCI as high as 100 μM
Outline: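 Plasma APTT was measured by a one-stage recalcification assay at 37 °C, with clotting initiated by CaCl2. Plasma contained FXI-neutralizing antibody at 9 μg per 300 μL, and test compound was varied over a wide concentration range.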

FXIa [5] = molecular target: T2, FXIa (Homo sapiens, UniProt P03951); test: FXIa cleavage of macromolecular substrate FIX to FIXa; assay type: biochemical
T2 sequence (P03951 388-625 limits assumed): as the sequence (P03951 388-625 limits assumed) above
T2 sequence (P03951 19-387 limits assumed): as the sequence (P03951 19-387 limits assumed) above

FXIa [6] = molecular target: T2, FXIa; test: Direct inhibition of FXIa, S-2366 chromogenic substrate hydrolysis; assay type: biochemical
Outline: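 Full-length wild-type purified human FXIa hydrolysing chromogenic substrate S-2366 in 20 mM Tris-HCl, pH 7.4, 37 °C, with varying test compound. Activity taken as the initial rate of absorbance increase at 405 nm. A logistic dose–response equation fitted to residual protease activity gave IC50, efficacy (ΔY) and Hill slope.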

FXIa [7] = molecular target: T2, FXIa; test: Fluorescence titration, intrinsic tryptophan fluorescence of FXIa; assay type: binding
human whole blood [8] = test: Hemostasis analysis; details: ex vivo
Outline: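 Citrated human whole blood was spiked with varying levels of test compound or enoxaparin and recalcified with CaCl2. A cone was lowered into the blood, and tension from platelets attaching within the fibrin meshwork was recorded automatically as platelet contractile force, thrombin generation time and clot elastic modulus.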

DEGR-FXIa [9] = molecular target: T3, DEGR-FXIa (Homo sapiens, UniProt P03951); test: Acrylamide quenching of dansyl fluorescence of DEGR-FXIa; assay type: binding; details: 2 μM SCI; acrylamide 0–800 mM
T3 sequence (P03951 388-625 limits assumed): as the sequence (P03951 388-625 limits assumed) above
T3 sequence (P03951 19-387 limits assumed): as the sequence (P03951 19-387 limits assumed) above
Outline: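 Dansyl-labelled active-site-blocked human FXIa (DEGR-FXIa) in 20 mM Tris-HCl, pH 7.4, 37 °C. Acrylamide (0–800 mM) was added sequentially with or without a fixed level of test compound. Dansyl emission was recorded with excitation at 345 nm. Data were fitted to linear or quadratic Stern–Volmer equations.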

Trypsin = test: Chromogenic substrate hydrolysis assay, trypsin; assay type: biochemical, human
Outline: as §1

FXIIa = FXIIa (Homo sapiens, UniProt P00748); test: Chromogenic substrate hydrolysis assay, FXIIa; assay type: biochemical
FXIIa, sequence (P00748 373-615 limits assumed): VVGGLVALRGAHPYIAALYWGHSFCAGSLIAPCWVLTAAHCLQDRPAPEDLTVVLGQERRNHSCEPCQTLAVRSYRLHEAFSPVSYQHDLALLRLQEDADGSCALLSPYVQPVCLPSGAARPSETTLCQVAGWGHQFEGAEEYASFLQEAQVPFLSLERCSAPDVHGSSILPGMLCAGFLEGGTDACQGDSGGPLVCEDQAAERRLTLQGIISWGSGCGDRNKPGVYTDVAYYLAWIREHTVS
Outline: as §1

rFXIa-FLABS1 = rFXIa-FLABS1 (Homo sapiens, UniProt P03951); assay type: biochemical
rFXIa-FLABS1, sequence (P03951 388-625 limits assumed): as the sequence (P03951 388-625 limits assumed) above

FIXa = FIXa (Homo sapiens, UniProt P00740); test: Chromogenic substrate hydrolysis assay, FIXa; assay type: biochemical
Outline: as §1

Chymotrypsin = test: Chromogenic substrate hydrolysis assay, chymotrypsin; assay type: biochemical, human
Outline: as §1

FXIa [10] = molecular target: T2, FXIa; test: Competition between SCI and UFH, S-2366 hydrolysis assay; assay type: biochemical; details: UFH increased from 0 to 150 μM; pH 7.4, 37 °C
Outline: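 Purified full-length human FXIa hydrolysing S-2366 in 20 mM Tris-HCl, pH 7.4, 37 °C, read as initial rate of absorbance rise at 405 nm. Inhibition curves were run with unfractionated heparin at 0, 5, 50 or 150 μM. Fitted to a logistic dose–response equation for IC50, ΔY and Hill slope.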

FXIa [11] = molecular target: T2, FXIa; test: FXIa inhibition with sub-optimal chromogenic substrate Spectrozyme TH; assay type: biochemical
DEGR-FXIa [12] = molecular target: T3, DEGR-FXIa; test: Fluorescence titration, dansyl fluorescence of DEGR-FXIa; assay type: binding; details: pH 7.4, 37 °C
[13] = molecular target: human, wild-type, full-length FXIa (Homo sapiens, UniProt P03951); test: Michaelis-Menten kinetics of S-2366 hydrolysis by FXIa in the presence of SCI; assay type: biochemical; details: pH 7.4, 37 °C
human, wild-type, full-length FXIa, sequence (P03951 388-625 limits assumed): as above
human, wild-type, full-length FXIa, sequence (P03951 19-387 limits assumed): as the sequence (P03951 19-387 limits assumed) above

[14] = test system: HT-29 colorectal cell line; details: HT-29, SCI as high as 100 μM; cited from earlier work
human whole blood [15] = test: Thromboelastography; details: ex vivo
Outline: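 Citrated human whole blood with varying levels of test compound or enoxaparin was recalcified with CaCl2 to start clotting. The cup oscillated through a 4° 45ˋ angle at 0.1 Hz. Reaction time (min), angle (deg), maximum amplitude and shear elastic modulus were recorded automatically.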

rFXIa-FLWT = rFXIa-FLWT (Homo sapiens, UniProt P03951); test: Direct inhibition of recombinant full-length wild type FXIa, S-2366 hydrolysis; assay type: biochemical; details: pH 7.4, 37 °C
[16] = test system: human plasma deficient of antithrombin and heparin cofactor II; test: Clotting of human plasma deficient of antithrombin or heparin cofactor II; assay type: biochemical; details: plasma deficient in antithrombin or heparin cofactor II
Thrombin [17] = molecular target: T1, Thrombin; test: Chromogenic substrate hydrolysis assay, thrombin; assay type: biochemical
Outline: as §1

FXa = FXa (Homo sapiens, UniProt P00742); test: Chromogenic substrate hydrolysis assay, FXa; assay type: biochemical
FXa, sequence (P00742 235-488 limits assumed): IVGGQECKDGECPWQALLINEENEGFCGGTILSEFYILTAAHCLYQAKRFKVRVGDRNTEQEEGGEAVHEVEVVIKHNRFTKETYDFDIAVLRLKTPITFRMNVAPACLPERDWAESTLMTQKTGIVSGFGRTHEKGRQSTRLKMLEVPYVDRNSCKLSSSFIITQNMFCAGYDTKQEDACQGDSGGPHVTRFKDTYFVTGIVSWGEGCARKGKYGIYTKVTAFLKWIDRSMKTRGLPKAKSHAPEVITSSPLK
FXa, sequence (P00742 41-179 partner limits assumed): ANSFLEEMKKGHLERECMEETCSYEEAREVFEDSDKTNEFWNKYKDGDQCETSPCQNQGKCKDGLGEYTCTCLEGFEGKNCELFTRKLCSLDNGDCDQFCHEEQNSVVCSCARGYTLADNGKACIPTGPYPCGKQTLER
Outline: as §1

human plasma [18] = test: Activated partial thromboplastin time; assay type: biochemical

protamine sulfate
restoration potency (EC50) (SCI–FXIa complex): 14.0 µg/mL
restoration yield (ΔY) of FXIa activity (SCI–FXIa complex): ~ 69%

polybrene
restoration potency (EC50) (SCI–FXIa complex): 0.4 µg/mL
restoration yield (ΔY) of FXIa activity (SCI–FXIa complex): ~ 88%

sulfated chiro-inositol [SCI]
impact on the PT (human plasma [1]): minimal
wet weight of thrombus lower than negative control (PBS) ([2]; 250 μg per rat): ~ 33%
wet weight of thrombus ([2]; 250 μg per rat, n=14, PBS 43.35±2.63 mg): 28.85 ± 2.12 mg
decrease of average dry thrombus weight vs PBS ([2]; 500 or 2000 μg/animal): 55–63%
decrease of average wet thrombus weight vs PBS ([2]; 500 or 2000 μg/animal): 53–55%
reduction of average dry weight of thrombus [3]: 48%
wet weight of thrombus less than PBS group [3]: ~ 42%
wet weight of thrombus ([3]; n=13, PBS 38.61±3.56 mg): 22.46 ± 1.14 mg
IC50 (Plasma Kallikrein): > 65 µM
inhibition of thrombin with S-2366 (Thrombin [4]): essentially no inhibition
reversibility with protamine (SCI–FXIa complex; protamine as antidote): > 50%
effect on APTT of rat plasma (rat plasma): preferentially enhance APTT
IC50 (FVIIa/TF): > 50 µM
blood loss (Rat tail bleeding; 250 μg/rat IV, n=15, PBS 147±29 mg): 119 ± 41 mg
tail bleeding time (Rat tail bleeding; 250 μg/rat, PBS 13±4): 14 ± 4 min
reduction in efficacy relative to rFXIa-FLWT (rFXIa-FLABS2): ~ 20%
weaker inhibition relative to rFXIa-FLWT (rFXIa-FLABS2): ~ 5 fold
IC50 (rFXIa-FLABS2; full length FXIa missing catalytic domain's HBS): 20.7 ± 3.6 µM
blood loss and bleeding time (Mouse tail bleeding): much lower than that induced by enoxaparin
IC50 (Plasmin): > 40 µM
IC50 (FXIIIa): > 90 µM
effect on plasma clotting times with FXI neutralizing antibody (plasma): did not significantly impact plasma clotting times
inhibition of FXIa cleavage of FIX to FIXa (FXIa [5]): dose-dependently inhibited
potency relative to SPGG (better) (FXIa [6]; FXIa inhibition): ~ 2 fold and 2 fold
efficacy of FXIa inhibition (FXIa [6]; S-2366, pH 7.4, 37 °C): 100%
IC50 (FXIa [6]; full length, wild type, purified human FXIa, S-2366, pH 7.4, 37 °C): 0.28 ± 0.01 µM
IC50 (FXIa [6]; read-out: potency of FXIa inhibition): 0.28 µM and ~0.28 µM
Kd (FXIa [7]; intrinsic fluorescence, pH 7.4, 37 °C): 0.063 ± 0.011 µM
saturating increase in intrinsic fluorescence (FXIa [7]; pH 7.4, 37 °C): 133%
stoichiometry of SCI binding to dimeric FXIa (FXIa [7]; spectrofluorometric titration): 1.83±0.08
effect on HAS parameters (human whole blood [8]): reduced platelet contractile force and clot elastic modulus, whereas prolonged force onset time
dansyl fluorescence of SCI–DEGR-FXIa complex on acrylamide addition (DEGR-FXIa [9]): remained invariant
IC50 (Trypsin): > 50 µM
IC50 (FXIIa): > 50 µM
potency relative to rFXIa-FLWT (rFXIa-FLABS1): essentially identical
IC50 (rFXIa-FLABS1; full length FXIa missing A3 domain's HBS): 3 ± 0.2 µM
IC50 (FIXa): > 65 µM
IC50 (Chymotrypsin): > 40 µM
increase of IC50 of FXIa inhibition with UFH (FXIa [10]): ~ 6 fold
inhibition of FXIa with Spectrozyme TH (FXIa [11]): potent inhibition
increase in dansyl fluorescence (DEGR-FXIa [12]): 152%
Kd (DEGR-FXIa [12]; read-out: affinity (KD), dansyl fluorescence): 0.025 µM
decrease of VMAX [13]: ~ 4 fold
VMAX in the presence of SCI ([13]; decreased from 52.1): 14.2 mAU/min
highest dose studied relative to effective dose (Maximum tolerated dose; 25 mg/animal, no bleeding or cellular toxicity): > 100 fold
tolerability (mobility, weight loss, bleeding) (Maximum tolerated dose; rats, 5, 10 and 25 mg per animal IV, n=3/group, 7 days observation): well tolerated
cellular toxicity (cell death) [14]: No significant adverse effect
effect on TEG parameters (human whole blood [15]): increase time to initial fibrin formation, while decrease all other parameters
IC50 (rFXIa-FLWT): 4.2 ± 0.6 µM
effect on APTT of serpin-deficient plasma [16]: preferentially prolonged the APTT
IC50 (Thrombin [17]): > 40 µM
IC50 (FXa): > 40 µM
concentration for 2-fold increase in APTT (human plasma [18]): 32.2 µM

O=S(=O)(O)OC[C@H]1O[C@@](COS(=O)(=O)O)(O[C@H]2O[C@H](COS(=O)(=O)O)[C@@H](OS(=O)(=O)O)[C@H](OS(=O)(=O)O)[C@H]2OS(=O)(=O)O)[C@@H](OS(=O)(=O)O)[C@@H]1OS(=O)(=O)O [SOS, sucrose octasulfate]
restoration potency (EC50) (SCI–FXIa complex): 750 µg/mL
restoration yield (ΔY) of FXIa activity (SCI–FXIa complex): ~ 39%
